{"source": "ChEMBL document CHEMBL3352574", "about": "“Incorporation of triphenylphosphonium functionality improves the inhibitory properties of phenothiazine derivatives in Mycobacterium tuberculosis” (Bioorg Med Chem, 2014)", "key": {"[1]": {"test_system": "Mycobacterium tuberculosis", "assay": "Antimicrobial activity against Mycobacterium tuberculosis H37Ra after 5 days by serial macrobroth dilution method", "type": "functional, organism-based", "conditions": "120 h", "how_it_was_run": "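M. tuberculosis H37Ra in 7H9 with 0.5% glycerol, 10% ADC and 0.05% Tween80. Serial macrobroth dilution 128–0.5 μg/mL, log-phase inoculum to final OD600 0.005, 37°C, 200 rpm. Growth read visually at 5 days. No-compound and DMSO controls included. Three biological replicates averaged.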"}, "[2]": {"assay": "(§1) Inhibition of NDH2 in Mycobacterium smegmatis (MC2) 155 membranes assessed NADH oxidation relative to control", "set-up": "species or system Mycolicibacterium smegmatis", "how_it_was_run": "(§2)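 M. smegmatis membranes at 50 μg/mL in 20 mM sodium phosphate pH 8.0 at 37°C, with compound (0–200 μM) preincubated 30 s. Reaction started with 200 μM NADH; A340 followed (ε 6.22 mM⁻¹cm⁻¹), activity in μmol NADH/min/mg. Data normalized to uninhibited activity, IC50 by log(inhibitor) vs response fit. Mean of three independent experiments.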"}, "[3]": {"test_system": "Mycolicibacterium smegmatis", "assay": "Antimicrobial activity against Mycobacterium smegmatis (MC2) 155 after 24 hrs by serial macrobroth dilution method", "type": "functional", "conditions": "(MC2) 155, 24 h", "how_it_was_run": "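Serial macrobroth dilution, 128–0.5 μg/mL in LBT (LB + 0.05% Tween80). Log-phase mc²155 inoculated to final OD600 0.005, incubated 37°C at 200 rpm. Growth scored by eye after 24 h. No-compound and DMSO controls included. Figure data are the average of three biological replicates.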"}, "[4]": {"assay": "Inhibition of Mycobacterium tuberculosis NDH2"}, "[5]": {"test_system": "Mycolicibacterium smegmatis", "assay": "Inhibition of NDH2 in Mycobacterium smegmatis (MC2) 155 membrane assessed inhibition of oxygen consumption relative to control", "how_it_was_run": "(§3)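 Clark-type O2 electrode, 2 mL mix at 37°C, calibrated to 220 nmol O2/mL with air-saturated 20 mM sodium phosphate pH 8.0. M. smegmatis membrane vesicles (French press, 100,000 × g pellet) driven by 10 mM NADH. Test range 0–80 μM; TPZ 0–200 μM. Controls: 80 μM comparators, DMSO, 200 μM KCN, no compound. Two-tailed t-test, p<0.05.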"}, "[6]": {"test_system": "Mycolicibacterium smegmatis", "assay": "Bacteriostatic against Mycobacterium smegmatis at 4.8 ug/ml after 3 to 24 hrs by colony forming unit count method", "type": "functional, organism-based", "how_it_was_run": "(§4)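 Cultures grown in LBT to OD600 ~0.5, then dosed at 8.9 μM per OD600, or CCCP at 500 μM; no-compound and DMSO controls. OD600 taken at 0, 3, 9 and 24 h. CFU at 0, 9 and 24 h: cells washed, diluted in PBS + 0.05% Tween80, spotted on LBT (Miles–Misra), counted after 3 days at 37°C (5–50 colonies). Three biological replicates.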"}, "[7]": {"test_system": "Mycolicibacterium smegmatis", "assay": "Bactericidal activity against Mycobacterium smegmatis at 8.9 uM after 3 to 24 hrs by colony forming unit count method", "type": "functional, organism-based", "how_it_was_run": "as §4"}, "[8]": {"test_system": "Mycolicibacterium smegmatis", "assay": "as §1", "how_it_was_run": "as §2"}, "[9]": {"test_system": "Mycolicibacterium smegmatis", "assay": "Effect on NDH2 in Mycobacterium smegmatis (MC2) 155 membrane assessed increase in oxygen consumption relative to control", "how_it_was_run": "as §3"}, "[10]": {"test_system": "Mycolicibacterium smegmatis", "assay": "Bactericidal activity against Mycobacterium smegmatis at 500 uM after 3 to 24 hrs by colony forming unit count method", "type": "functional, organism-based", "how_it_was_run": "as §4"}}, "note": "Calls of active or inactive are those of the source. The calls are words filed in the database; no cut-off is given here."}
{"smiles": "CN1CCN(CCCN2c3ccccc3Sc3ccc(C(F)(F)F)cc32)CC1", "note": "[TRIFLUOPERAZINE]", "values": [{"measurement": "IC50", "setting": "[1]", "result": 8, "unit": "µg/mL"}, {"measurement": "IC50", "setting": "[2]", "result": 60.1, "unit": "µM"}, {"measurement": "MIC", "setting": "[3]", "result": 64, "unit": "µg/mL"}, {"measurement": "IC50", "setting": "[4]", "result": 12, "unit": "µM"}, {"measurement": "INH", "setting": "[5]", "result": 100, "unit": "µM"}]}
{"smiles": "CN(C)CCCN1c2ccccc2Sc2ccccc21", "note": "[PROMAZINE]", "values": [{"measurement": "IC50", "setting": "[1]", "result": 128, "unit": "µg/mL"}, {"measurement": "MIC", "setting": "[3]", "result": "> 128", "unit": "µg/mL"}]}
{"smiles": "CC(CN1c2ccccc2Sc2ccccc21)N(C)C", "note": "(stereo not drawn) [PROMETHAZINE]", "values": [{"measurement": "MIC", "setting": "[1]", "result": 20, "unit": "µg/mL"}]}
{"smiles": "[Cl-].c1ccc([P+](CCCN2c3ccccc3Sc3ccccc32)(c2ccccc2)c2ccccc2)cc1", "values": [{"measurement": "Activity", "setting": "[6]", "result": "Active"}, {"measurement": "IC50", "setting": "[2]", "result": 15.1, "unit": "µM"}, {"measurement": "MIC", "setting": "[3]", "result": 4, "unit": "µg/mL"}, {"measurement": "INH", "setting": "[5]", "result": 40, "unit": "µM"}]}
{"smiles": "CCC[P+](c1ccccc1)(c1ccccc1)c1ccccc1.[Br-]", "values": [{"measurement": "IC50", "setting": "[1]", "result": "> 128", "unit": "µg/mL"}, {"measurement": "Activity", "setting": "[7]", "result": "inactive"}, {"measurement": "inhibition", "setting": "[8]", "result": "inactive"}, {"measurement": "Activity", "setting": "[9]", "result": "Active"}, {"measurement": "MIC", "setting": "[3]", "result": "> 128", "unit": "µg/mL"}]}
{"smiles": "N#CC(C#N)=NNc1cccc(Cl)c1", "values": [{"measurement": "Activity", "setting": "[10]", "result": "Active"}]}
{"smiles": "Clc1ccc2c(c1)N(CCC[P+](c1ccccc1)(c1ccccc1)c1ccccc1)c1ccccc1S2.[Cl-]", "values": [{"measurement": "IC50", "setting": "[1]", "result": 1, "unit": "µg/mL"}, {"measurement": "MIC", "setting": "[3]", "result": 6, "unit": "µg/mL"}]}
{"smiles": "c1ccc2c(c1)Nc1ccccc1S2", "note": "[PHENOTHIAZINE]", "values": [{"measurement": "IC50", "setting": "[1]", "result": "> 64", "unit": "µg/mL"}, {"measurement": "Activity", "setting": "[7]", "result": "inactive"}, {"measurement": "inhibition", "setting": "[8]", "result": "inactive"}, {"measurement": "MIC", "setting": "[3]", "result": "> 64", "unit": "µg/mL"}]}
{"smiles": "Clc1ccc2c(c1)Nc1ccccc1S2", "values": [{"measurement": "IC50", "setting": "[1]", "result": "> 64", "unit": "µg/mL"}, {"measurement": "MIC", "setting": "[3]", "result": "> 64", "unit": "µg/mL"}]}
{"smiles": "C=C(C)[C@H]1Cc2c(ccc3c2O[C@@H]2COc4cc(OC)c(OC)cc4[C@@H]2C3=O)O1", "values": [{"measurement": "inhibition", "setting": "[8]", "result": "inactive"}]}
{"smiles": "FC(F)(F)c1ccc2c(c1)N(CCC[P+](c1ccccc1)(c1ccccc1)c1ccccc1)c1ccccc1S2.[Cl-]", "values": [{"measurement": "IC50", "setting": "[1]", "result": 1, "unit": "µg/mL"}, {"measurement": "MIC", "setting": "[3]", "result": 12, "unit": "µg/mL"}]}
{"smiles": "CN(C)CCCN1c2ccccc2Sc2ccc(Cl)cc21", "note": "[CHLORPROMAZINE]", "values": [{"measurement": "MIC", "setting": "[1]", "result": 10, "unit": "µg/mL"}, {"measurement": "IC50", "setting": "[4]", "result": 10, "unit": "µM"}]}
{"smiles": "FC(F)(F)c1ccc2c(c1)Nc1ccccc1S2", "values": [{"measurement": "IC50", "setting": "[1]", "result": "> 64", "unit": "µg/mL"}, {"measurement": "MIC", "setting": "[3]", "result": "> 64", "unit": "µg/mL"}]}
